The values below come from ChEMBL document CHEMBL3102768, “Synthesis, biological evaluation and SAR of 3-benzoates of ingenol for treatment of actinic keratosis and non-melanoma skin cancer” (Bioorg Med Chem Lett, 2014).

Data set [1] has as its target Protein kinase C delta type (Homo sapiens, UniProt Q05655). Put plainly: Activation of PKCdelta (unknown origin) after 40 mins. Summed up:
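In vitro PKCδ phosphorylation of a PKC peptide substrate, with 0.05 mg/mL phosphatidylserine and no diacylglycerol. Compounds were tested as a twelve-point semilog dilution series starting at 10 µM. The reaction was started with ATP and run 40 min at room temperature.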

In data set [2] the test system is Keratinocyte. The data set can be described thus: Induction of proimflammatory activity in human primary epidermal keratinocytes assessed as IL-8 release after 6 hrs relative to ingenol 3-angelate. It counts as functional. A digest of the protocol:
(§1)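 Adult log-phase primary epidermal keratinocytes were seeded at 10,000 cells/well. Cells were incubated with titrated compound for 6 h at 37 °C in 5% CO2. Secreted IL8 was measured by Meso Scale 4-spot cytokine plates or by HTRF. EC50 and Emax were referenced to the maximal response of ingenol 3-angelate.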

Data set [3] can be described thus: Immunostimulatory activity in polymorphonuclear leukocytes (unknown origin) assessed as induction of oxidative burst after 40 mins by fluorescence assay relative to ingenol 3-angelate. It counts as functional. A digest of the protocol: (§2)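 PMN were isolated from fresh buffy coats. Cells were incubated 40 min at ambient temperature with titrated compound (top concentration 10 µM) pre-mixed with hydroethidine. Respiratory burst was read as fluorescence at ex 485/em 579 nm. EC50 is the concentration giving 50% of the maximum effect of ingenol 3-angelate; Emax is the maximal response relative to it.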

Data set [4] deals with Keratinocyte. The data set can be described thus: Induction of proimflammatory activity in human primary epidermal keratinocytes assessed as TNFalpha release after 6 hrs relative to ingenol 3-angelate. It counts as functional. Summed up: (§3)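 Adult log-phase primary epidermal keratinocytes were seeded at 10,000 cells/well. Cells were incubated with titrated compound for 6 h at 37 °C in 5% CO2. Secreted TNFα was measured by Meso Scale 4-spot cytokine plates. EC50 and Emax were referenced to the maximal response of ingenol 3-angelate.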

Data set [5] can be described thus: Immunostimulatory activity in polymorphonuclear leukocytes (unknown origin) assessed as induction of oxidative burst after 40 mins by fluorescence assay. It counts as functional, cell-based. A digest of the protocol:
as §2

The next data set has as its system HeLa. The data set can be described thus: Induction of necrosis in human HeLa cells assessed as remaining metabolic activity after 30 mins by resazurin dye-based assay. As to conditions: 0.5 h, read-out: LC50 (the source's name). It counts as functional. Summed up: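 HeLa cells were exposed to increasing concentrations up to 400 µM for 30 min at 37 °C. Metabolic activity was then measured with a resazurin-based dye (PrestoBlue). LC50 is the concentration giving 50% loss of metabolic activity.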

The subject of data set [6] is Keratinocyte. Put plainly: Induction of proimflammatory activity in human primary epidermal keratinocytes assessed as TNFalpha release after 6 hrs. It counts as functional, cell-based. Summed up:
as §3

Data set [7] in a line: Chemical stability of the compound in aqueous buffer with less than 30% organic solvent assessed as compound recovery at pH 7.4 measured over 16 hrs by HPLC analysis. It counts as physicochemical. The settings on record: read-out: Drug recovery. A digest of the protocol:
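A DMSO stock was diluted into pre-heated (37 °C) aqueous buffer pH 7.4 to ≤30% v/v organic content. The solution was held at 37 °C in the HPLC autosampler and injected within 5 min, then repeatedly over 16 h. Recovery was taken from the decrease in compound peak area, with UV detection normally at 270 nm.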

The test system of data set [8] is Keratinocyte. Put plainly: Induction of proimflammatory activity in human primary epidermal keratinocytes assessed as IL-8 release after 6 hrs. It counts as functional, cell-based. A digest of the protocol: as §1

By pEC50 is commonly meant −log10 of the EC50, conventionally taken in molar units. What is called Emax is the greatest response seen or fitted, relative to the assay's reference.

pEC50: −log10 of the molar value.

Chain of Protein kinase C delta type (Q05655 whole entry): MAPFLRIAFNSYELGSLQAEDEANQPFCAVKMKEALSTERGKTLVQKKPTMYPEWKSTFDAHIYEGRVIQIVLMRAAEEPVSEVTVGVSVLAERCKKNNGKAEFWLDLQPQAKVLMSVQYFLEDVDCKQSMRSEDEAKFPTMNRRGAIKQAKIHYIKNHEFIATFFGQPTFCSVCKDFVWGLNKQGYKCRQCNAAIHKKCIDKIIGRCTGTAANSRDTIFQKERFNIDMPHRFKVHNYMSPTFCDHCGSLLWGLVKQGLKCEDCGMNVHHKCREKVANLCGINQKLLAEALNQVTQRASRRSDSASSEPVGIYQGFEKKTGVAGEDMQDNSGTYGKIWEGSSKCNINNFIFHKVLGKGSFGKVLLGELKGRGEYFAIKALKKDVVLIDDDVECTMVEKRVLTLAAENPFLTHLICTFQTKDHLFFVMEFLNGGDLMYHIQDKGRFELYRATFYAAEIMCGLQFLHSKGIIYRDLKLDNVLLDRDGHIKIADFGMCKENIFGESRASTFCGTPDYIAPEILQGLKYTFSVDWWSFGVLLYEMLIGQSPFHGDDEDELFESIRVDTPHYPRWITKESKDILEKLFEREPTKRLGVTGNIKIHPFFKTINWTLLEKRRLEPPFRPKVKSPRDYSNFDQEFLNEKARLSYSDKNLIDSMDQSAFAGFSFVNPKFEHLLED

Consider `CC1=C[C@]23C(=O)[C@@H](C=C(CO)[C@@H](O)[C@]2(O)[C@H]1OC(=O)c1ccccc1)[C@H]1[C@@H](C[C@H]3C)C1(C)C`, for which the negative-log EC50 (pEC50) was 8.21 in data set [1] and 8.22 in data set [5]. For the same molecule, the Emax in the data set with Keratinocyte [2] turned out to be 54%; in data set [3] it was 110%; in the data set with Keratinocyte [4], 60%.
`CNc1cccc(Cl)c1C(=O)O[C@H]1C(C)=C[C@]23C(=O)[C@@H](C=C(CO)[C@@H](O)[C@]12O)[C@H]1[C@@H](C[C@H]3C)C1(C)C`: the CC50 with HeLa is 145 µM. The results for the negative logarithm of the EC50 (pEC50) (in the data set on Keratinocyte [6]; in the data set with Keratinocyte [8]; in data set [5]) were 7.68, 7.74 and 7.68, respectively. Besides, in data set [7], the remaining at 16 h was over 95%. Besides, the values for the Emax (with Keratinocyte [2]; in data set [3]; in the data set with Keratinocyte [4]) were 105%, 124% and 97%, respectively.
Consider `CNc1cccc(F)c1C(=O)O[C@H]1C(C)=C[C@]23C(=O)[C@@H](C=C(CO)[C@@H](O)[C@]12O)[C@H]1[C@@H](C[C@H]3C)C1(C)C`, for which, in the data set on HeLa, the CC50 came to 152 µM. Besides, the figures for the pEC50 (with Keratinocyte [6]; in the data set on Keratinocyte [8]; in data set [5]) were 8.39, 8.52 and 8.03, respectively. The remaining at 16 h in [7] was 74%. In addition, the Emax with Keratinocyte [2] is 145%; in data set [3], 123%; in the data set with Keratinocyte [4] it was 174%.
On to `CC(=O)Nc1cccc(C)c1C(=O)O[C@H]1C(C)=C[C@]23C(=O)[C@@H](C=C(CO)[C@@H](O)[C@]12O)[C@H]1[C@@H](C[C@H]3C)C1(C)C`, for which the negative-log EC50 (pEC50) in the data set on Keratinocyte [6] is 6.20; in data set [1], 6.01; with Keratinocyte [8], 6.27; in data set [5] it was 6.27. The remaining at 16 h in [7] is 82%. Also, the values for the maximum response (Emax) (in the data set on Keratinocyte [2]; in data set [3]; in the data set on Keratinocyte [4]) were 92%, 113% and 92%, respectively.
On to `CC1=C[C@]23C(=O)[C@@H](C=C(CO)[C@@H](O)[C@]2(O)[C@H]1OCc1ccccc1)[C@H]1[C@@H](C[C@H]3C)C1(C)C`, for which the CC50 in the data set on HeLa is 378 µM. Besides, in data set [7], the remaining at 16 h was over 95%. In addition, the pEC50 is under 5.00 in [1], 5.34 with Keratinocyte [8] and 5.34 in data set [5]. Besides, the Emax in the data set on Keratinocyte [2] was 58%.
As for `CC1=C[C@]23C(=O)[C@@H](C=C(CO)[C@@H](O)[C@]2(O)[C@H]1OC(=O)c1ccccc1C)[C@H]1[C@@H](C[C@H]3C)C1(C)C`, the CC50 in the data set on HeLa is 115 µM. Further, the negative logarithm of the EC50 (pEC50) with Keratinocyte [6] was 7.89; in the data set on Keratinocyte [8] it was 7.82; in data set [5], 8.24. The remaining at 16 h in data set [7] turned out to be 73%. The figures for the Emax (with Keratinocyte [2]; in [3]; in the data set on Keratinocyte [4]) were 58%, 107% and 64%, respectively.
With `CC1=C[C@]23C(=O)[C@@H](C=C(CO)[C@@H](O)[C@]2(O)[C@H]1OC(=O)c1ccccc1C(C)C)[C@H]1[C@@H](C[C@H]3C)C1(C)C`, the CC50 in the data set with HeLa came to 110 µM. For the same molecule, the negative-log EC50 (pEC50) with Keratinocyte [6] was 8.24; in the data set with Keratinocyte [8], 8.36; in [5], 7.96. Also, the remaining at 16 h in [7] turned out to be 70%. The Emax with Keratinocyte [2] is 86%; in data set [3] it was 120%; in the data set with Keratinocyte [4], 96%.
Regarding `COc1ccccc1C(=O)O[C@H]1C(C)=C[C@]23C(=O)[C@@H](C=C(CO)[C@@H](O)[C@]12O)[C@H]1[C@@H](C[C@H]3C)C1(C)C`, the CC50 in the data set on HeLa is 220 µM. For the same molecule, the pEC50 in the data set on Keratinocyte [6] was 7.42; in data set [1], 7.59; in the data set on Keratinocyte [8], 7.38; in [5], 8.17. Moreover, in data set [7], the remaining at 16 h was 70%. For the same molecule, the Emax was found to be 100% with Keratinocyte [2], 107% in [3] and 100% in the data set on Keratinocyte [4].
`CC1=C[C@]23C(=O)[C@@H](C=C(CO)[C@@H](O)[C@]2(O)[C@H]1OC(=O)c1ccccc1Oc1ccccc1)[C@H]1[C@@H](C[C@H]3C)C1(C)C`: the CC50 with HeLa was found to be 83 µM. Also, the pEC50 with Keratinocyte [6] was 8.85; in data set [1], 7.88; in the data set with Keratinocyte [8], 8.96; in data set [5] it was 8.03. Further, the remaining at 16 h in [7] came out at 80%. The maximal effect (Emax) in the data set with Keratinocyte [2] came to 87%; in data set [3], 98%; with Keratinocyte [4] it was 86%.
Consider `CC1=C[C@]23C(=O)[C@@H](C=C(CO)[C@@H](O)[C@]2(O)[C@H]1OC(=O)c1ccccc1NCc1ccccc1)[C@H]1[C@@H](C[C@H]3C)C1(C)C`, for which the CC50 in the data set on HeLa worked out at 168 µM. For the same molecule, the pEC50 with Keratinocyte [6] is 8.82; in the data set with Keratinocyte [8], 8.92; in data set [5], 8.07. The remaining at 16 h in data set [7] was 65%. The Emax with Keratinocyte [2] turned out to be 115%; in [3], 127%; in the data set on Keratinocyte [4], 128%.
`CC1=C[C@]23C(=O)[C@@H](C=C(CO)[C@@H](O)[C@]2(O)[C@H]1OC(=O)c1c(C)cccc1C)[C@H]1[C@@H](C[C@H]3C)C1(C)C`: in the data set on HeLa, the CC50 stood at 97 µM. In addition, the pEC50 is 7.08 with Keratinocyte [6], 7.97 in data set [1], 7.21 in the data set on Keratinocyte [8] and 7.89 in [5]. Further, the remaining at 16 h in [7] was over 95%. Besides, the results for the Emax (with Keratinocyte [2]; in data set [3]; in the data set on Keratinocyte [4]) were 66%, 123% and 61%, respectively.
Regarding `COc1cccc(OC)c1C(=O)O[C@H]1C(C)=C[C@]23C(=O)[C@@H](C=C(CO)[C@@H](O)[C@]12O)[C@H]1[C@@H](C[C@H]3C)C1(C)C`, in the data set with HeLa, the CC50 stood at 400 µM. Also, the pEC50 is 7.24 in the data set on Keratinocyte [6], 6.81 in [1], 7.36 in the data set with Keratinocyte [8] and 7.08 in data set [5]. For the same molecule, the remaining at 16 h in data set [7] is over 95%. Also, the maximum response (Emax) in the data set on Keratinocyte [2] stood at 107%; in data set [3], 116%; in the data set with Keratinocyte [4] it was 113%.
On to `CC1=C[C@]23C(=O)[C@@H](C=C(CO)[C@@H](O)[C@]2(O)[C@H]1OC(=O)c1c(Cl)cccc1Cl)[C@H]1[C@@H](C[C@H]3C)C1(C)C`, for which, in the data set on HeLa, the CC50 was found to be 59 µM. The negative logarithm of the EC50 (pEC50) was 6.56 with Keratinocyte [6], 7.70 in [1], 6.95 in the data set with Keratinocyte [8] and 7.68 in data set [5]. Further, in data set [7], the remaining at 16 h was over 95%. The Emax with Keratinocyte [2] turned out to be 45%; in data set [3], 123%; with Keratinocyte [4] it was 42%.
Take `CC1=C[C@]23C(=O)[C@@H](C=C(CO)[C@@H](O)[C@]2(O)[C@H]1OC(=O)c1c(C)cccc1Cl)[C@H]1[C@@H](C[C@H]3C)C1(C)C`: the CC50 in the data set on HeLa was determined as 126 µM. Besides, the pEC50 with Keratinocyte [6] was 7.27; in the data set on Keratinocyte [8] it was 7.29; in data set [5] it was 8.18. Moreover, the remaining at 16 h in data set [7] was over 95%. Further, the Emax worked out at 52% in the data set on Keratinocyte [2], 130% in data set [3] and 52% with Keratinocyte [4].
In the case of `CC1=C[C@]23C(=O)[C@@H](C=C(CO)[C@@H](O)[C@]2(O)[C@H]1OC(=O)c1c(N)cccc1Cl)[C@H]1[C@@H](C[C@H]3C)C1(C)C`, the CC50 in the data set with HeLa was determined as 185 µM. Besides, the results for the negative-log EC50 (pEC50) (with Keratinocyte [6]; in the data set with Keratinocyte [8]; in data set [5]) were 7.55, 7.70 and 8.15, respectively. Besides, in data set [7], the remaining at 16 h turned out to be 93%. In addition, the values for the Emax (in the data set on Keratinocyte [2]; in data set [3]; with Keratinocyte [4]) were 104%, 161% and 108%, respectively.
As to `CC1=C[C@]23C(=O)[C@@H](C=C(CO)[C@@H](O)[C@]2(O)[C@H]1OC(=O)c1c(C)cccc1O)[C@H]1[C@@H](C[C@H]3C)C1(C)C`, the CC50 in the data set with HeLa was 199 µM. The pEC50 is 7.01 in the data set with Keratinocyte [6], 7.87 in data set [1], 7.15 with Keratinocyte [8] and 8.03 in data set [5]. The remaining at 16 h in data set [7] was over 95%. Also, the Emax with Keratinocyte [2] came to 105%; in [3] it was 125%; with Keratinocyte [4], 156%.
As to `CNc1cccc(C)c1C(=O)O[C@H]1C(C)=C[C@]23C(=O)[C@@H](C=C(CO)[C@@H](O)[C@]12O)[C@H]1[C@@H](C[C@H]3C)C1(C)C`, in the data set on HeLa, the CC50 amounted to 105 µM. The negative-log EC50 (pEC50) with Keratinocyte [6] is 7.80; in the data set on Keratinocyte [8], 7.92; in data set [5], 7.34. Further, the remaining at 16 h in [7] was over 95%. Besides, the Emax with Keratinocyte [2] was found to be 127%; in [3] it was 136%; in the data set on Keratinocyte [4] it was 143%.
